Data taken from ChEMBL document CHEMBL1127839, “In vitro photoinduced cytotoxicity and DNA binding properties of psoralen and coumarin conjugates of netropsin analogues: DNA sequence-directed alkylation and cross-link formation” (J Med Chem, 1994).

Tests used:
[1] = Dose to produce photoinduced DNA cross-link formation on isolated DNA
Nucleic Acid [2] = experiment: Apparent binding constant was determined by ethidium displacement assay in calf thymus; format: nucleic-acid assay; conditions: Bos taurus
[3] = test system: Panel leukemia (Carcinoma cell lines); experiment: In vitro photocytotoxicity is evaluated against human chronic myeloid leukemia cells grown in culture irradiated at 366 nM; format: functional, cell-based; conditions: light or radiation study
Procedure, shortened: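 K562 cells in RPMI 1640 with 10% FCS and 2 mM glutamine were exposed to drug at 0.01-100 μM final for 1 h at 37 °C in the dark. They were washed, then irradiated in PBS for 2 min at 366 nm (420 μW/cm², 5 cm, no filters). Cells were plated at 8 wells per sample and grown 4-5 days in the dark. Readout was MTT at 550 nm; IC50 was taken from the dose-response curve.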

[4] = test system: Panel leukemia (Carcinoma cell lines); experiment: In vitro photocytotoxicity is evaluated against human chronic myeloid leukemia cells grown in culture under the dark conditions; format: functional, cell-based
Procedure, shortened: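 Human chronic myeloid leukemia K562 cells were given a 1 h drug exposure (0.01-100 μM final, from DMSO stocks) at 37 °C in the dark, then washed, with no UV irradiation. Cells were cultured 4-5 days in the dark in 96-well plates, 8 wells per sample. MTT was added for 5 h and formazan dissolved in DMSO was read at 550 nm. IC50 was taken from the dose-response curve.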

Nucleic Acid [5] = experiment: Apparent binding constant was determined by ethidium displacement assay in pol (dA-dT); format: nucleic-acid assay
Nucleic Acid [6] = experiment: Apparent binding constant was determined by ethidium displacement assay in coliphage T4 DNA; format: nucleic-acid assay
Nucleic Acid [7] = experiment: Apparent binding constant was determined by ethidium displacement assay in poly (dG-dC); format: nucleic-acid assay
[8] = Dose to produce […] on isolated DNA; no DNA cross-links

SMILES	XL50 [1]	Binding constant (Nucleic Acid [2])	Binding constant (Nucleic Acid [5])	Binding constant (Nucleic Acid [6])	Binding constant (Nucleic Acid [7])	XL50 [8]	IC50 [3]	IC50 [4]
CN(C)CCNC(=O)c1nc(NC(=O)c2nc(NC(=O)CCCCOc3ccc4ccc(=O)oc4c3)cn2C)cn1C		100000 M⁻¹	110000 M⁻¹	100000 M⁻¹	140000 M⁻¹	No DNA crosslinks	40 µM	> 100 µM
CN(C)CCNC(=O)c1cc(NC(=O)c2cc(NC(=O)CCCCOc3ccc4ccc(=O)oc4c3)cn2C)cn1C		170000 M⁻¹	3.5e+06 M⁻¹	120000 M⁻¹	110000 M⁻¹	No DNA crosslinks	75 µM	> 100 µM
Cn1cc(NC(=O)c2cc(NC(=O)c3cc(NC=O)cn3C)cn2C)cc1C(=O)NCCC(=N)N		770000 M⁻¹	3.48e+07 M⁻¹	650000 M⁻¹	200000 M⁻¹			

Now from value to compound, other results behind:

XL50 [1]	Binding constant (Nucleic Acid [2])	Binding constant (Nucleic Acid [5])	Binding constant (Nucleic Acid [6])	Binding constant (Nucleic Acid [7])	XL50 [8]	SMILES	IC50 [3]	IC50 [4]
18 µM	48000 M⁻¹	17000 M⁻¹	14000 M⁻¹	25000 M⁻¹		COc1c2occc2cc2ccc(=O)oc12 [METHOXSALEN]	100 µM	> 100 µM
0.005 µM	550000 M⁻¹	290000 M⁻¹	660000 M⁻¹	90000 M⁻¹		CN(C)CCNC(=O)c1cc(NC(=O)c2cc(NC(=O)CCCCOc3c4occc4cc4ccc(=O)oc34)cn2C)cn1C	0.3 µM	> 100 µM
1.6 µM	40000 M⁻¹	90000 M⁻¹	270000 M⁻¹	210000 M⁻¹		CN(C)CCNC(=O)c1nc(NC(=O)c2nc(NC(=O)CCCCOc3c4occc4cc4ccc(=O)oc34)cn2C)cn1C	4.5 µM	55 µM
